# Assay results reported in ChEMBL document CHEMBL1151846, “Cytotoxic constituents of chinese propolis” (J Nat Prod, 2009).
# Tested on: HeLa
# Assay: Cytotoxicity against human HeLa cells by MTT assay
# Type: functional, cell-based
# Summary of the method: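 HeLa human cervical cancer cells were tested by MTT viability assay, following a previously published protocol. Doxorubicin was run as the reference cytotoxic control. Values are reported as IC50 in µM.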
row,Structure (SMILES),IC50 [µM]
1,COc1cc(O)c(C(=O)/C=C/c2ccccc2)c2c1C[C@H](O)[C@@H](c1cc(O)cc(O)c1)O2,7.3
2,COc1cc(O)c(C(=O)/C=C/c2ccccc2)c2c1C[C@@H](O)[C@H](c1cc(O)cc(O)c1)O2,7.1
3,COc1cc(O)c2c(=O)c(O)c(-c3ccc(O)c(O)c3)oc2c1 [RHAMNETIN],7.8
4,O=c1cc(-c2ccc(O)cc2)oc2cc(O)cc(O)c12 [APIGENIN],≥ 10
5,COc1cc(O)cc2c1C(=O)C(O)C(c1ccccc1)O2 (configuration not stated),≥ 10
6,O=c1c(O)c(-c2ccccc2)oc2cc(O)cc(O)c12 [GALANGIN],≥ 10
7,COc1cc(C2Oc3c(c(OC)cc(O)c3C(=O)/C=C/c3ccccc3)CC2O)ccc1O (configuration not stated),6.4
8,COc1ccc(/C=C/C(=O)O)cc1O [ISOFERULIC ACID],≥ 10
9,O=C1C[C@@H](c2ccccc2)Oc2cc(O)cc(O)c21 [PINOCEMBRIN],≥ 10
10,O=c1c(O)c(-c2ccc(O)c(O)c2)oc2cc(O)cc(O)c12 [QUERCETIN],≥ 10
11,O=c1cc(-c2ccccc2)oc2cc(O)cc(O)c12 [CHRYSIN],≥ 10
12,COc1cc(-c2oc3cc(O)cc(O)c3c(=O)c2O)ccc1O [ISORHAMNETIN],≥ 10
